Activity calls are given as the source filed them. No cut-off for these calls is given here.

The text below walks through data of ChEMBL document CHEMBL3351911, “Synthesis and evaluation of N⁶-substituted apioadenosines as potential adenosine A₃ receptor modulators” (Bioorg Med Chem, 2014).

For assay [1], the target named is T1, Adenosine receptor A1 (Homo sapiens) (UniProt P30542).
T1 sequence (whole entry): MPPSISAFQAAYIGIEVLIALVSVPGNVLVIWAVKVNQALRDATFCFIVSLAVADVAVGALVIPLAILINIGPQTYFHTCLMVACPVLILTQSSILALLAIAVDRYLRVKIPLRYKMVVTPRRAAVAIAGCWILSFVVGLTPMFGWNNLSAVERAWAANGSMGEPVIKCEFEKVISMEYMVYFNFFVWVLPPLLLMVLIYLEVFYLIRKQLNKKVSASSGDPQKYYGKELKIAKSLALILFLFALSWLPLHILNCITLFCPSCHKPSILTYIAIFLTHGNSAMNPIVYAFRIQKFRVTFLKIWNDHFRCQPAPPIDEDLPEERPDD
In words: Displacement of [3H]N6-[(R)-1-methyl-2-phenylethyl]adenosine from human recombinant A1AR expressed in CHO cells at 10 uM. The format is cell-based. The method in brief: (§1)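 Single-concentration radioligand displacement at 10 μM. Membranes came from CHO cells stably expressing human A1AR or A3AR, or HEK293 cells stably expressing human A2AAR. Agonist radioligands were [3H]N6-[(R)-1-methyl-2-phenylethyl]adenosine (A1), [3H]2-[p-(2-carboxyethyl)phenylethylamino]-5′-N-ethylcarboxamidoadenosine (A2A) and [125I]N6-(4-amino-3-iodobenzyl)adenosine-5′-N-methyluronamide (A3). Read-out was percent inhibition of binding.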

Assay [2] concerns the target Adenosine receptor A2a (Homo sapiens) (UniProt P29274). Briefly: Displacement of [3H]2-[p-(2-carboxyethyl)phenylethylamino]-50-N-ethylcarboxamidoadenosine from human recombinant A2AR expressed in HEK293 cells at 10 uM. The format is cell-based. In outline: as §1
Assay [3] has as its target T2, Adenosine receptor A3 (Homo sapiens) (UniProt P0DMS8).
T2 sequence (whole entry): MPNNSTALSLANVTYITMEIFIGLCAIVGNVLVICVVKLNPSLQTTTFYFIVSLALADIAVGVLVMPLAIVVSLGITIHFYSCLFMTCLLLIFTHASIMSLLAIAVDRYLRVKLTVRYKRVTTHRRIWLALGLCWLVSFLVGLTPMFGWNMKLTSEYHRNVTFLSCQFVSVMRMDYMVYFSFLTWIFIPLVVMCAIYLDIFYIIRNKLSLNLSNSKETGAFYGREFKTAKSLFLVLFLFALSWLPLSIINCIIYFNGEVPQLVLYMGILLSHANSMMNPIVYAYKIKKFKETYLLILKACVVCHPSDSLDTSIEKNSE
In words: Displacement of [125I]N6-(4-amino-3-iodobenzyl)adenosine-50-N-methyluronamide from human recombinant A3AR expressed in CHO cells at 10 uM. The assay is classed as cell-based. The method in brief:
as §1

Assay [4] has as its target T3, Adenosine receptor A3 (Homo sapiens, UniProt P0DMS8).
T3 sequence (P0DMS8 whole entry): T2 sequence (whole entry)
Briefly: Displacement of [125I]N6-(4-amino-3-iodobenzyl)adenosine-50-N-methyluronamide from human recombinant A3AR expressed in CHO cells. The assay is classed as cell-based. In outline:
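Competition binding used membranes of CHO cells stably expressing human A3AR and the agonist radioligand [125I]N6-(4-amino-3-iodobenzyl)adenosine-5′-N-methyluronamide. IC50 values from competition curves were converted to Ki by Cheng-Prusoff. Values are mean ± S.E.M.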

Assay [5] has as its target T2, Adenosine receptor A3 (Homo sapiens). Briefly: (§2) Agonist activity at human recombinant A3AR expressed in CHO cells assessed as inhibition of forskolin-induced stimulation of cAMP production. The assay is classed as functional, cell-based.
The target in assay [6] is T3, Adenosine receptor A3. The description is as §2. The format is functional, cell-based.
Assay [7] deals with T1, Adenosine receptor A1 (Homo sapiens). Briefly: Displacement of [3H]N6-[(R)-1-methyl-2-phenylethyl]adenosine from human recombinant A1AR expressed in CHO cells at 50 uM. The assay is classed as cell-based. The method in brief:
(§3)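 Percent inhibition of agonist radioligand binding measured at a single 50 μM test concentration. A1: CHO cell membranes with stably expressed human A1AR and [3H]N6-[(R)-1-methyl-2-phenylethyl]adenosine. A2A: HEK293 cell membranes with stably expressed human A2AAR and [3H]2-[p-(2-carboxyethyl)phenylethylamino]-5′-N-ethylcarboxamidoadenosine.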

The target of assay [8] is T2, Adenosine receptor A3 (Homo sapiens). In words: Modulatory activity at human recombinant A3AR expressed in CHO cells assessed as inhibition of forskolin-induced stimulation of cAMP production. The assay is classed as functional, cell-based. In outline: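 CHO cells stably expressing human A3AR were plated and grown 24 h, then washed in DMEM with 50 mM HEPES, pH 7.4. Compounds and/or agonist were added with rolipram (10 μM) and adenosine deaminase (3 units/mL). Forskolin (10 μM) was added at 45 min and incubation ran 15 more min. Cells were lysed in 0.1 M HCl. cAMP was measured by competitive binding of [3H]cAMP (2 nM) to protein kinase A, with a cAMP standard curve, filtration and scintillation counting.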

For assay [9], the target named is Adenosine receptor A2a (Homo sapiens) (UniProt P29274). In words: Displacement of [3H]2-[p-(2-carboxyethyl)phenylethylamino]-50-N-ethylcarboxamidoadenosine from human recombinant A2AR expressed in HEK293 cells at 50 uM. The format is cell-based. The method in brief:
as §3

Chain of Adenosine receptor A2a (Homo sapiens) (P29274 whole entry): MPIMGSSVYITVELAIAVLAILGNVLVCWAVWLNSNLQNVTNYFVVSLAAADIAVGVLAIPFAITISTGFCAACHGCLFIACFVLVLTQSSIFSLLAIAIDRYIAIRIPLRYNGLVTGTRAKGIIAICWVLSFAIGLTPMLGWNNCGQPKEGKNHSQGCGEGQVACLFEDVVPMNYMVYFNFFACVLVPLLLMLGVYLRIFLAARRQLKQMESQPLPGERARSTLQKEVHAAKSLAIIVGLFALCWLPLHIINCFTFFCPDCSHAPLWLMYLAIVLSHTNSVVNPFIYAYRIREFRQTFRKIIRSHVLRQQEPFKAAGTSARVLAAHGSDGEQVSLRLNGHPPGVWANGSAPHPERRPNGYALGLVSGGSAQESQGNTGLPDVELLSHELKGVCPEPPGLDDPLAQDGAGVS

With `Nc1ncnc2c1ncn2[C@@H]1OC[C@H](CO)[C@H]1O`, the inhibition was found to be 6% in [1], 19% in [2] and 32% in assay [3].
On the same counts, the results for `CCNC(=O)OC[C@@H]1CO[C@@H](n2cnc3c(N)ncnc32)[C@@H]1O` are 7%, 2% and 8%.
`COc1ccc(Cl)cc1CNc1ncnc2c1ncn2[C@@H]1OC[C@@](O)(CO)[C@H]1O`: the inhibition was 13% in assay [1] and 14% in [2]. In addition, the inhibition constant (Ki) in [4] was 3070 nM. Besides, the Emax in assay [5] is 50.9%. The IC50 in assay [6] came out at 1560 nM.
Regarding `Nc1ncnc2c1ncn2[C@H]1C[C@@H](CO)CO1`, the inhibition worked out at 10% in assay [1], 15% in assay [2] and 31% in assay [3].
Take `Nc1ncnc2c1ncn2[C@H]1C[C@H](CO)CO1`: the values for the inhibition in [7] and in [3] were 0% and 7%, respectively.
For `CCNC(=O)[C@@H]1CO[C@@H](n2cnc3c(N)ncnc32)[C@@H]1O`, the inhibition in assay [1] is 8%; in assay [2], 9%; in assay [3] it was 10%.
With `COc1ccc(Cl)cc1CNc1ncnc2c1ncn2[C@@H]1OC[C@](O)(CO)[C@H]1O`, the inhibition in [1] was 12%; in assay [2] it was 17%. In addition, the Ki in [4] came out at 978 nM. Further, the result in assay [8] was inactive.
With `OC[C@@]1(O)CO[C@@H](n2cnc3c(NCc4cccc(Cl)c4)ncnc32)[C@@H]1O`, the inhibition is 10% in assay [1], 10% in assay [2] and 43% in assay [3].
Consider `CNC(=O)OC[C@@]1(O)CO[C@@H](n2cnc3c(N)ncnc32)[C@@H]1O`, for which the inhibition in [1] stood at 12%; in assay [2], 10%; in [3] it was 26%.
As for `CCNC(=O)OC[C@]1(O)CO[C@@H](n2cnc3c(N)ncnc32)[C@@H]1O`, the inhibition in [1] amounted to 9%; in [2], 12%; in assay [3], 6%.
For `Nc1ncnc2c1ncn2[C@@H]1OC[C@](O)(CO)[C@H]1O`, in that order: 6%, 19% and 35%.
On the same counts, the results for `OC[C@]1(O)CO[C@@H](n2cnc3c(NCc4cccc(Cl)c4)ncnc32)[C@@H]1O` are 19%, 15% and 44%.
For the molecule `Nc1ncnc2c1ncn2[C@@H]1OC[C@@H](CO)[C@H]1O`, the inhibition in [7] came to 74%; in assay [9] it was 76%; in assay [3], 7%.
For the molecule `OC[C@]1(O)CO[C@@H](n2cnc3c(NCc4cccc(I)c4)ncnc32)[C@@H]1O`, the inhibition was found to be 35% in [1], 22% in assay [2] and 45% in assay [3].
For `Nc1c2ncn([C@@H]3OC[C@@](O)(CO)[C@H]3O)c2nc[n+]1Cc1cccc(Cl)c1`, in that order: 6%, 12% and 3%.
For `OC[C@@]1(O)CO[C@@H](n2cnc3c(NCc4cccc(I)c4)ncnc32)[C@@H]1O`, in that order: 27%, 17% and 48%.
Take `Nc1ncnc2c1ncn2[C@@H]1OC[C@@](O)(CO)[C@H]1O`: the inhibition in assay [7] is 0%; in [9], 64%; in assay [3], 10%.
